Assay results as given in ChEMBL document CHEMBL2413003, “3-Carboxamido-5-aryl-isoxazoles as new CB2 agonists for the treatment of colitis” (Bioorg Med Chem, 2013).
The source made the active and inactive calls. The calls are words filed in the database; no cut-off is given here.

Columns and labels:
Cannabinoid receptor 1 = Cannabinoid receptor 1 (Homo sapiens, UniProt P21554); assay: Displacement of [3H]-SR141716A from human CB1 receptor expressed in CHO membranes after 1 hr by liquid scintillation counting; type: cell membranes
Homo sapiens = species: Homo sapiens; assay: Selectivity ratio of Ki for human CB1 receptor expressed in CHO membranes to Ki for human CB2 receptor expressed in CHO membranes; type: cell membranes
HT-29 = assay: Antiproliferative activity against human HT-29 cells at 10 uM after 72 hrs by MTS assay; type: cell-based; conditions: ht-29, 72 h
Method in brief: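 HT29 cells grown in DMEM-Glutamax with 10% FBS and penicillin/streptomycin, 37 °C, 5% CO2. Plated at 3000 cells/well in triplicate, left 24 h, then exposed to 10 µM compound (<0.1% DMSO) for 72 h. Growth read by colorimetric MTS reduction to formazan, given as % proliferation inhibition; ≥4 experiments in duplicate.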

Cannabinoid receptor 2 [1] = biological target: T1, Cannabinoid receptor 2 (Homo sapiens, UniProt P34972); assay: Agonist activity at human CB2 receptor expressed in CHO membranes assessed as [35S]-GTPgammaS binding after 1 hr; type: functional, cell membranes
Method in brief: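 hCB2-CHO membranes (10 µg protein) in 20 mM Hepes, 10 mM MgCl2, 100 mM NaCl, 0.1% BSA, pH 7.4, with 30 µM GDP. Started with 0.1 nM [35S]-GTPγS (final) and run 1 h at 30 °C, then filtered and counted. Nonspecific binding taken with 100 µM Gpp(NH)p; basal activity set at 100%. EC50 and Emax by nonlinear regression, ≥4 experiments in duplicate.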

Cannabinoid receptor 2 [2] = biological target: T1, Cannabinoid receptor 2; assay: Displacement of [3H]-CP55,940 from human CB2 receptor expressed in CHO membranes after 1 hr by liquid scintillation counting; type: cell membranes
Method in brief: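 0.5 nM [3H]-CP-55,940 on 6 µg hCB2-CHO membranes in 20 mM Hepes, 5 mM MgCl2, 1 mM EDTA, 0.3% BSA, pH 7.4, 1 h at 30 °C. Filtered over GF/C and counted by scintillation. Nonspecific binding with 5 µM (R)-(+)-WIN 55,212-2; DMSO <0.1%. Screened first at 10 µM; Ki by nonlinear regression of competition curves where displacement >60%; ≥4 experiments in duplicate.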

Mus musculus [3] = assay: Anticolitis activity in DSS-induced acute colitis C57/Bl6 mouse model assessed as reduction in ratio of IL-1beta mRNA to POLR2A mRNA level at 10 mg/kg, ip qd for 7 days measured after 7 days by RT-PCR analysis (reference value: 105.1 +/-17.0 no unit ); type: functional; conditions: route intraperitoneal
Mus musculus [4] = assay: Anticolitis activity in DSS-induced acute colitis C57/Bl6 mouse model assessed as increase in colon length at 10 mg/kg, ip qd for 7 days measured after 7 days (reference value: 4.6 +/- 0.2 cm); type: functional; conditions: route intraperitoneal
Mus musculus [5] = assay: Anticolitis activity in DSS-induced acute colitis C57/Bl6 mouse model assessed as reduction in colon inflammation at 10 mg/kg, ip qd for 7 days measured after 7 days by histological analysis relative to vehicle-treated control; type: functional, organism-based; parameters: dose 10 mg/kg
Method in brief: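 In DSS-colitic male C57BL6 mice given 10 mg/kg ip daily for 7 days in cyclodextrin vehicle, May-Grünwald-Giemsa-stained distal colon sections were scored for inflammatory infiltrate (0–3) and tissue damage (0–3), n = 10.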

Mus musculus [6] = assay: Anticolitis activity in DSS-induced acute colitis C57/Bl6 mouse model assessed as reduction in ratio of Kc mRNA to POLR2A mRNA level at 10 mg/kg, ip qd for 7 days measured after 7 days by RT-PCR analysis (reference value: 68.9 +/-9.8 no unit ); type: functional; conditions: route intraperitoneal
Mus musculus [7] = assay: Toxicity in DSS-induced acute colitis C57/Bl6 mouse model assessed as rovert reactions at 10 mg/kg, ip qd for 7 days measured after 7 days; type: organism-based; parameters: dose 10 mg/kg, route intraperitoneal; conditions: in vivo, 168 h
Mus musculus [8] = assay: Anticolitis activity in DSS-induced acute colitis C57/Bl6 mouse model assessed as change in body weight at 10 mg/kg, ip qd for 7 days measured after 7 days (reference value: 83.1 +/- 2.2 %); type: functional; conditions: route intraperitoneal
Mus musculus [9] = assay: Anticolitis activity in DSS-induced acute colitis C57/Bl6 mouse model assessed as reduction in disease activity index at 10 mg/kg, ip qd for 7 days measured after 7 days relative to vehicle-treated control; type: functional, organism-based; parameters: dose 10 mg/kg
Mus musculus [10] = assay: Anticolitis activity in DSS-induced acute colitis C57/Bl6 mouse model assessed as effect on TNF-alpha levels at 10 mg/kg, ip qd for 7 days measured after 7 days by RT-PCR analysis relative to vehicle-treated control; type: functional, organism-based; parameters: dose 10 mg/kg

T1 sequence (P34972 whole entry): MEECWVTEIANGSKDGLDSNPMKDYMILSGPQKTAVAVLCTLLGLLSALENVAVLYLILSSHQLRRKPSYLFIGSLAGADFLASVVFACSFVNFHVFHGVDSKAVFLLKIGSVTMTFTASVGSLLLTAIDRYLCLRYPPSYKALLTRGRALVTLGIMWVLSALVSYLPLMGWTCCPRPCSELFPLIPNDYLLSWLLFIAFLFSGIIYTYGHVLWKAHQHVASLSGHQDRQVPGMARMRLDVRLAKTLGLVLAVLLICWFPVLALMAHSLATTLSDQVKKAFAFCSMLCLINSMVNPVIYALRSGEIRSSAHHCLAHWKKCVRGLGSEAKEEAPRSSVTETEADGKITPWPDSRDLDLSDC
Cannabinoid receptor 1, sequence (P21554 whole entry, looked up): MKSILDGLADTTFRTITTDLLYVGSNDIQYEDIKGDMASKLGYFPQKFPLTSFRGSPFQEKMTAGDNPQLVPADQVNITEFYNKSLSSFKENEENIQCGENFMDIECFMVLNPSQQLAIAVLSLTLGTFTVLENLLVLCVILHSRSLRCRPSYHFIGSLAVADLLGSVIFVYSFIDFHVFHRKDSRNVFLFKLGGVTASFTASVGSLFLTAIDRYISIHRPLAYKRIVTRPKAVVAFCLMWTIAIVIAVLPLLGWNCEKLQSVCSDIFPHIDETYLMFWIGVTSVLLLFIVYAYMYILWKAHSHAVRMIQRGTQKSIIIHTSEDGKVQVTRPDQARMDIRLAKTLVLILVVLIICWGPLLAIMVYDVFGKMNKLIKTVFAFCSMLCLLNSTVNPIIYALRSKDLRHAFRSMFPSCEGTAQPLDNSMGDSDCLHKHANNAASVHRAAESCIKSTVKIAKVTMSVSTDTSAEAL

Structure (SMILES): CCCCCCOc1ccccc1-c1cc(C(=O)NC23CC4CC(CC(C4)C2)C3)no1
- Ki (Cannabinoid receptor 1): > 3000 nM
- Ratio Ki (Homo sapiens): > 98
- Activity (HT-29): 17%
- EC50 (Cannabinoid receptor 2 [1]): 3.4 nM
- Ki (Cannabinoid receptor 2 [2]): 30.5 nM

Structure (SMILES): CCCCCOc1ccccc1-c1cc(C(=O)NC2CCCC2)no1
- Ki (Cannabinoid receptor 1): > 1000 nM
- Ratio Ki (Homo sapiens): > 16
- Activity (HT-29): 13%
- EC50 (Cannabinoid receptor 2 [1]): 2.1 nM
- Ki (Cannabinoid receptor 2 [2]): 60.9 nM

Structure (SMILES): CCOc1ccccc1-c1cc(C(=O)NC23CC4CC(CC(C4)C2)C3)no1
- Ki (Cannabinoid receptor 2 [2]): > 1000 nM

Structure (SMILES): CCCCCOc1ccccc1-c1cc(C(=O)NCc2ccccc2)no1
- Ki (Cannabinoid receptor 2 [2]): > 3000 nM

Structure (SMILES): CCCCCOc1ccccc1-c1cc(C(=O)Nc2nnc(C)s2)no1
- Ki (Cannabinoid receptor 2 [2]): > 3000 nM

Structure (SMILES): CCCCCOc1ccccc1-c1cc(C(=O)NC2CCCCCC2)no1
- Ratio (Mus musculus [3]): 13.2
- Ki (Cannabinoid receptor 1): > 3000 nM
- Activity (Mus musculus [4]): 5.4 cm
- Activity (Mus musculus [5]): Active
- Ratio Ki (Homo sapiens): > 49
- Ratio (Mus musculus [6]): 12.3
- Activity (HT-29): 34%
- Activity (Mus musculus [7]): Non-toxic
- EC50 (Cannabinoid receptor 2 [1]): 11.1 nM
- Activity (Mus musculus [8]): 91.8%
- Ki (Cannabinoid receptor 2 [2]): 60.8 nM
- Activity (Mus musculus [9]): Active
- Activity (Mus musculus [10]): inactive

Structure (SMILES): CCCCCOc1cccc(-c2cc(C(=O)NC34CC5CC(CC(C5)C3)C4)no2)c1
- Ki (Cannabinoid receptor 2 [2]): > 1000 nM

Structure (SMILES): O=C(NC1C2CC3CC(C2)CC1C3)c1cc(-c2ccccc2)on1 (stereo unspecified)
- Ki (Cannabinoid receptor 2 [2]): > 1000 nM

Structure (SMILES): CCCCOc1ccccc1-c1cc(C(=O)NC23CC4CC(CC(C4)C2)C3)no1
- Ki (Cannabinoid receptor 1): > 3000 nM
- Ratio Ki (Homo sapiens): > 8
- Activity (HT-29): 2%
- EC50 (Cannabinoid receptor 2 [1]): 2.88 nM
- Ki (Cannabinoid receptor 2 [2]): 369 nM

Structure (SMILES): CCCCCOc1ccccc1-c1cc(C(=O)NC23CC4CC(CC(C4)C2)C3)no1
- Ki (Cannabinoid receptor 1): > 3000 nM
- Ratio Ki (Homo sapiens): > 83
- Activity (HT-29): 0%
- EC50 (Cannabinoid receptor 2 [1]): 2.9 nM
- Ki (Cannabinoid receptor 2 [2]): 36 nM

Structure (SMILES): CCCCCCCCOc1ccccc1-c1cc(C(=O)NC23CC4CC(CC(C4)C2)C3)no1
- Ki (Cannabinoid receptor 2 [2]): > 1000 nM

Structure (SMILES): CCCCCOc1ccc(-c2cc(C(=O)NC34CC5CC(CC(C5)C3)C4)no2)cc1
- Ki (Cannabinoid receptor 2 [2]): > 1000 nM

Structure (SMILES): CCCCCOc1ccccc1-c1cc(C(=O)Nc2cccc3ccccc23)no1
- Ki (Cannabinoid receptor 2 [2]): > 1000 nM

Structure (SMILES): CCCCCCCOc1ccccc1-c1cc(C(=O)NC23CC4CC(CC(C4)C2)C3)no1
- Ki (Cannabinoid receptor 2 [2]): > 1000 nM

Structure (SMILES): O=C(NCC12CC3CC(CC(C3)C1)C2)c1cc(-c2ccccc2)on1
- Ki (Cannabinoid receptor 2 [2]): > 1000 nM

Structure (SMILES): CCCCCOc1ccccc1-c1cc(C(=O)Nc2ccccc2)no1
- Ki (Cannabinoid receptor 2 [2]): > 1000 nM

Structure (SMILES): CCCCCOc1ccccc1-c1cc(C(=O)NC2CCCCCCC2)no1
- Ki (Cannabinoid receptor 1): > 3000 nM
- Ratio Ki (Homo sapiens): > 40
- Activity (HT-29): 17%
- EC50 (Cannabinoid receptor 2 [1]): 1.8 nM
- Ki (Cannabinoid receptor 2 [2]): 73.5 nM

Structure (SMILES): CCCCCOc1ccccc1-c1cc(C(=O)NN2CCCCC2)no1
- Ki (Cannabinoid receptor 2 [2]): 600 nM

Structure (SMILES): CCCOc1ccccc1-c1cc(C(=O)NC23CC4CC(CC(C4)C2)C3)no1
- Ki (Cannabinoid receptor 1): > 1000 nM
- Ratio Ki (Homo sapiens): > 12
- Activity (HT-29): 8%
- EC50 (Cannabinoid receptor 2 [1]): 2.21 nM
- Ki (Cannabinoid receptor 2 [2]): 79.6 nM

Structure (SMILES): CCCCCOc1ccccc1-c1cc(C(=O)NC2CCCCC2)no1
- Ki (Cannabinoid receptor 1): > 3000 nM
- Ratio Ki (Homo sapiens): > 131
- Activity (HT-29): 37%
- EC50 (Cannabinoid receptor 2 [1]): 1.9 nM
- Ki (Cannabinoid receptor 2 [2]): 22.8 nM

Structure (SMILES): O=C(NC12CC3CC(CC(C3)C1)C2)c1cc(-c2ccccc2)on1
- Ki (Cannabinoid receptor 2 [2]): > 1000 nM

Structure (SMILES): CCCCCOc1ccccc1-c1cc(C(=O)NC2CCC2)no1
- Ki (Cannabinoid receptor 1): > 1000 nM
- Ratio Ki (Homo sapiens): > 2
- Activity (HT-29): 46%
- EC50 (Cannabinoid receptor 2 [1]): 4.4 nM
- Ki (Cannabinoid receptor 2 [2]): 412 nM

Structure (SMILES): CCCCCOc1ccccc1-c1cc(C(=O)NC2C3CC4CC(C3)CC2C4)no1 (stereo unspecified)
- Ki (Cannabinoid receptor 1): > 3000 nM
- Ratio Ki (Homo sapiens): > 49
- Activity (HT-29): 0%
- EC50 (Cannabinoid receptor 2 [1]): 14.8 nM
- Ki (Cannabinoid receptor 2 [2]): 60.1 nM

Structure (SMILES): COc1ccccc1-c1cc(C(=O)NC23CC4CC(CC(C4)C2)C3)no1
- Ki (Cannabinoid receptor 1): > 3000 nM
- Ratio Ki (Homo sapiens): > 42
- EC50 (Cannabinoid receptor 2 [1]): 2.56 nM
- Ki (Cannabinoid receptor 2 [2]): 70.1 nM

Structure (SMILES): CCCCCOc1ccccc1-c1cc(C(=O)N(CC(C)C)CC(C)C)no1
- Ki (Cannabinoid receptor 1): 33 nM
- Ki (Cannabinoid receptor 2 [2]): 22.1 nM

Structure (SMILES): CCCCCOc1ccccc1-c1cc(C(=O)NC23CC4CC(CC2C4)C3)no1
- Ratio (Mus musculus [3]): 19.9
- Ki (Cannabinoid receptor 1): > 1000 nM
- Activity (Mus musculus [4]): 5.6 cm
- Activity (Mus musculus [5]): Active
- Ratio Ki (Homo sapiens): > 111
- Ratio (Mus musculus [6]): 11.5
- Activity (HT-29): 20%
- Activity (Mus musculus [7]): Non-toxic
- EC50 (Cannabinoid receptor 2 [1]): 4.8 nM
- Activity (Mus musculus [8]): 92.8%
- Ki (Cannabinoid receptor 2 [2]): 9 nM
- Activity (Mus musculus [9]): Active
- Activity (Mus musculus [10]): inactive

Structure (SMILES): CCCCCOc1ccccc1-c1cc(C(=O)NC2CC2)no1
- Ki (Cannabinoid receptor 2 [2]): > 1000 nM
